Laboratory results reported in ChEMBL document CHEMBL1129961, “Design, synthesis, and antiviral evaluation of 2-chloro-5,6-dihalo-1-beta-D-ribofuranosylbenzimidazoles as potential agents for human cytomegalovirus infections” (J Med Chem, 1997).

Experiments:
Human betaherpesvirus 5 [1] = test: Concentration required for 50% inhibition of HCMV replication was measured using a Plaque reduction assay; assay type: functional, organism-based
Procedure, shortened: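 HFF cells in 24-well dishes infected with about 100 pfu of HCMV (Towne) per cm² cell sheet. After adsorption, compound in growth medium added to duplicate wells at four to eight concentrations. Incubated 7 days at 37 °C, then crystal violet fixing/staining and microscopic plaque counts. IC50 by linear regression of % plaque reduction against log concentration.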

HFF = test: Visual cytotoxicity was scored on HFF cells at time of HCMV plaque enumeration; assay type: functional, cell-based; conditions: Homo sapiens
Procedure, shortened: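 Stationary HFF cells from the HCMV plaque assay, not affected by virus, inspected microscopically for cytotoxicity when plaques were counted after 7 days at 37 °C with compound at four to eight concentrations.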

Human alphaherpesvirus 1 = test: Antiviral activity was measured by plaque assay against HSV-1 virus by ELISA method; assay type: functional, organism-based
Procedure, shortened: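 HSV-1 (KOS strain) ELISA in BSC-1 cells, 10 000 per well in MEM(E) + 10% calf serum, seeded overnight at 37 °C. Drug in quadruplicate wells plus virus at 100 pfu/well, 3 days at 37 °C. Read-out: HRP-conjugated rabbit anti-HSV-1 antibody with TMB substrate, stopped with H2SO4, absorbance at 450 and 570 nm. IC50 from linear regression of % inhibition against log concentration.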

KB = test: Inhibition of KB cell growth was determined; assay type: functional, cell-based; conditions: Homo sapiens
Procedure, shortened: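 KB cells seeded at 3000–5000 per well, overnight at 37 °C. Compound added in quadruplicate at six to eight concentrations, 48 h at 37 °C in CO2 (two population doublings). Ethanol fixation, 0.1% crystal violet staining, acidified-ethanol elution, absorbance at 570 nm. IC50 by linear regression against log concentration.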

Human betaherpesvirus 5 [2] = test: Concentration required for 90% inhibition of HCMV replication was measured using a yield reduction assay; assay type: functional
Procedure, shortened: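 HFF monolayers in 96-well dishes infected with HCMV (Towne) at moi 0.5 to 1 pfu per cell. Compound serially diluted 1:3, 100 to 0.14 μM, in duplicate. 7 days at 37 °C, then one freeze-thaw cycle. Progeny titred by 1:3 serial dilution onto fresh HFF monolayers with plaque counts. IC90 by regression of % inhibition against log concentration.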

SMILES	IC50 (Human betaherpesvirus 5 [1])	IC50 (HFF)	IC50 (Human alphaherpesvirus 1)	IC50 (KB)	IC90 (Human betaherpesvirus 5 [2])
OC[C@H]1OC(n2c(Cl)nc3cc(Br)c(Br)cc32)[C@H](O)[C@@H]1O (some centres not stated)	3.8 µM	44 µM	> 100 µM	88 µM	1300 nM
Nc1nc2c(ncn2COC(CO)CO)c(=O)[nH]1 [GANCICLOVIR]	–	> 100 µM	–	> 100 µM	1600 nM
OC[C@H]1O[C@@H](n2c(Cl)nc3cc(Cl)c(Cl)cc32)[C@H](O)[C@@H]1O	–	–	–	–	1400 nM
OC[C@H]1OC(n2c(Cl)nc3cc(I)c(I)cc32)[C@H](O)[C@@H]1O (some centres not stated)	2.5 µM	13 µM	57 µM	27 µM	2200 nM
Fc1cc2nc(Cl)[nH]c2cc1F	> 100 µM	> 100 µM	–	> 100 µM	–
Nc1cc2[nH]c(Cl)nc2cc1I	> 100 µM	> 100 µM	> 100 µM	–	–
O=C(O)P(=O)(O)O [FOSCARNET]	–	> 100 µM	–	–	–
Clc1nc2cc(Br)c(Br)cc2[nH]1	8.5 µM	32 µM	65 µM	35 µM	–
O=[N+]([O-])c1cc2[nH]c(Cl)nc2cc1I	2.8 µM	10 µM	25 µM	–	7000 nM
Clc1nc2cc(I)c(I)cc2[nH]1	20 µM	32 µM	–	–	–
OC[C@H]1OC(n2c(Cl)nc3cc(F)c(F)cc32)[C@H](O)[C@@H]1O (some centres not stated)	> 100 µM	> 100 µM	> 100 µM	> 100 µM	75000 nM
OC[C@H]1OC(n2c(Cl)nc3ccccc32)[C@H](O)[C@@H]1O (some centres not stated)	> 100 µM	> 100 µM	–	> 100 µM	> 100000 nM
Nc1cc2[nH]c(Cl)nc2cc1[N+](=O)[O-]	> 100 µM	> 100 µM	90 µM	–	–
Cc1cc2nc(Cl)n(C3O[C@H](CO)[C@@H](O)[C@H]3O)c2cc1C (some centres not stated)	> 100 µM	> 100 µM	> 100 µM	> 100 µM	–
